Values after ≈ are worked out from the molar mass of the structure shown. Active and inactive are the calls of the source. No cut-off for these calls is given here.
Legend:
[1] = Stability in simulated intestinal fluid at pH 6.8 assessed as relative difference measured after 15 mins in presence of pancreatin by HPLC analysis; format: ADME; settings: simulated gi fluid, pH 6.8, 0.25 h
Outline: (§1)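 Incubation in simulated gastric fluid (pH 1.2, pepsin) or simulated intestinal fluid (pH 6.8, pancreatin). Aliquots deproteinized with ice-cold acetonitrile, centrifuged at 4°C and 12000 rpm for 10 min, filtered, analyzed by HPLC. RD% = (Ci − Cf)/Ci × 100. Stable if RD < 5%. Means of three experiments.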

Erythrocyte [2] = experiment: Cytoprotective activity against H2O2-induced oxidative damage in human RBC assessed as restoration of antioxidant activity measured after 72 hrs by TAC assay; format: functional, cell-based
Erythrocyte [3] = experiment: Cytoprotective activity against H2O2-induced oxidative damage in human RBC assessed as increase in cell viability measured after 72 hrs by LDH release assay; format: functional, cell-based
Outline: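 Heparinized whole blood cultured with phytohemagglutinin. Cells were co-incubated with 50 or 100 μM hybrid and H2O2 (25 μM). Viability was read by MTT: lymphocytes at 2×10^5 per well, MTT 4 h at 37°C, formazan dissolved in DMSO, absorbance 570 nm. LDH release was measured on 100 μL medium with a commercial kit. Results are relative to untreated control.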

[4] = Stability in simulated gastric fluid at pH 1.2 assessed as relative difference measured after 60 mins in presence of pepsin by HPLC analysis; format: ADME; settings: isolated protein, pH 1.2, 1 h; outline: as §1
SH-SY5Y [5] = experiment: Cytotoxicity against human SH-SY5Y cells assessed as reduction in cell viability at 1 to 250 mg/l measured after 48 hrs by MTT assay; format: cell-based; settings: dose 1-250 mg/L
Outline: (§2)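 SH-SY5Y cells grown in DMEM/F12 with 10% FBS and differentiated with retinoic acid (10 μM), seeded at 1×10^4 per well and cultured 24 h. Cells were given hybrids at 1–250 mg/L with or without Aβ1-42 (20 μM) for 48 h. MTT (5 mg/mL) added for 4 h at 37°C, DMSO solubilization, read at 570/630 nm. LDH read at 450 nm. Five independent experiments.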

SH-SY5Y [6] = experiment: Neuroprotective activity against amyloid beta (1 to 42)-induced apoptosis in human SH-SY5Y cells assessed as late apoptotic cells at IC50 measured after 48 hrs by Annexin-V/Propidium iodide staining based flow cytometry (reference value: 33.72%); format: functional
[7] = Stability in simulated intestinal fluid at pH 6.8 assessed as relative difference measured after 120 mins in presence of pancreatin by HPLC analysis; format: ADME; settings: simulated gi fluid, pH 6.8, 2 h; outline: as §1
[8] = Stability in simulated intestinal fluid at pH 6.8 assessed as relative difference measured after 30 mins in presence of pancreatin by HPLC analysis; format: ADME; settings: simulated gi fluid, pH 6.8, 0.5 h; outline: as §1
[9] = Half life in human plasma by HPLC analysis; format: ADME, cell-free
Outline: (§3)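 Compound stock added to human plasma pre-warmed to 37°C and diluted with 0.02 M phosphate buffer (pH 7.4) to 80% plasma. 100 μL samples taken over time, quenched with 200 μL cold acetonitrile, centrifuged, and supernatant analyzed by HPLC. t½ and kobs are means of three experiments.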

Erythrocyte [10] = experiment: Cytoprotective activity against H2O2-induced oxidative damage in human RBC assessed as increase in cell viability measured after 72 hrs by MTT assay; format: functional, cell-based
[11] = Stability in simulated gastric fluid at pH 1.2 assessed as relative difference measured after 30 mins in presence of pepsin by HPLC analysis; format: ADME; settings: isolated protein, pH 1.2, 0.5 h; outline: as §1
Erythrocyte [12] = experiment: Antioxidant activity in human RBC assessed as increase in total antioxidant capacity level up to 400 ug/ml measured after 72 hrs relative to control; format: functional; settings: dose microg/ml <=400
SH-SY5Y [13] = experiment: Neuroprotective activity against amyloid beta (1 to 42)-induced toxicity in human SH-SY5Y cells assessed as increase in cell viability at 1 to 250 mg/l measured after 48 hrs by MTT assay; format: functional, cell-based; settings: dose 1-250 mg/L; outline: as §2
[14] = Stability in simulated gastric fluid at pH 1.2 assessed as relative difference measured after 15 mins in presence of pepsin by HPLC analysis; format: ADME; settings: isolated protein, pH 1.2, 0.25 h; outline: as §1
SH-SY5Y [15] = experiment: Neuroprotective activity against amyloid beta (1 to 42)-induced apoptosis in human SH-SY5Y cells assessed as necrotic cells at IC50 measured after 48 hrs by Annexin-V/Propidium iodide staining based flow cytometry (reference value: 6.99%); format: functional
SH-SY5Y [16] = experiment: Neuroprotective activity against amyloid beta (1 to 42)-induced toxicity in human SH-SY5Y cells assessed as increase in cell viability at 1 to 250 mg/l measured after 48 hrs by LDH release assay; format: functional, cell-based; settings: dose 1-250 mg/L; outline: as §2
Erythrocyte [17] = experiment: Cytoprotective activity against H2O2-induced oxidative damage in human RBC assessed as recovery of H2O2-induced cell death at 50 to 100 uM measured after 72 hrs by LDH release assay relative to control; format: functional; settings: dose 50-100 µM
Outline: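 Heparinised human whole blood cultured in phytohemagglutinin-containing chromosome medium and co-incubated with hybrids and H2O2 at 37C for 72 h. LDH released into the culture medium was measured with a commercial kit. Triton X-100 served as positive control, with untreated cultures as reference. Cytoprotection was expressed as viability relative to control.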

[18] = Stability in simulated intestinal fluid at pH 6.8 assessed as relative difference measured after 60 mins in presence of pancreatin by HPLC analysis; format: ADME; settings: simulated gi fluid, pH 6.8, 1 h; outline: as §1
[19] = Stability in simulated intestinal fluid at pH 6.8 assessed as relative difference measured after 180 mins in presence of pancreatin by HPLC analysis; format: ADME; settings: simulated gi fluid, pH 6.8, 3 h; outline: as §1
[20] = Stability in human plasma assessed as observed rate constant by HPLC analysis; format: ADME, cell-free; outline: as §3
[21] = Solubility of compound in water by HPLC analysis; format: physicochemical
Erythrocyte [22] = experiment: Cytoprotective activity against H2O2-induced oxidative damage in human RBC assessed as restoration of antioxidant activity at 50 uM measured after 72 hrs by TAC assay relative to control; format: functional
Erythrocyte [23] = experiment: Cytoprotective activity against H2O2-induced oxidative damage in human RBC assessed as restoration of antioxidant activity at 100 uM measured after 72 hrs by TAC assay relative to control; format: functional
Erythrocyte [24] = experiment: Cytoprotective activity against H2O2-induced oxidative damage in human RBC assessed as recovery of H2O2-induced cell death at 50 to 100 uM measured after 72 hrs by MTT assay relative to control; format: functional; settings: dose 50-100 µM
SH-SY5Y [25] = experiment: Neuroprotective activity against amyloid beta (1 to 42)-induced apoptosis in human SH-SY5Y cells assessed as early apoptotic cells at IC50 measured after 48 hrs by Annexin-V/Propidium iodide staining based flow cytometry (reference value: 0.74%); format: functional

## COc1ccc(/C=C/C(=O)OCCOCCNC(=O)CCCCC2CCSS2)cc1OC (stereo not given)
[1]
  fold change (FC): 12.01%
Erythrocyte [2]
  Activity: Dose-dependent effect
Erythrocyte [3]
  Activity: Dose-dependent effect
[4]
  fold change (FC): 30.76%
SH-SY5Y [5]
  Activity: Non-Toxic
SH-SY5Y [6]
  Activity: 15.39%
[7]
  fold change (FC): 31.38%
[8]
  fold change (FC): 21.06%
[9]
  half-life: 17.2 h
Erythrocyte [10]
  Activity: Dose-dependent effect
[11]
  fold change (FC): 7.35%
Erythrocyte [12]
  Activity: 2%
SH-SY5Y [13]
  Activity: Active
[14]
  fold change (FC): 5.6%
SH-SY5Y [15]
  Activity: 1.6%
SH-SY5Y [16]
  Activity: Active
Erythrocyte [17]
  Activity: 0.4%
[18]
  fold change (FC): 27.2%
[19]
  fold change (FC): 40.3%
[20]
  K: 0.042 h⁻¹
[21]
  solubility: 10 µg/mL (≈ 20.7 µM)
Erythrocyte [22]
  Activity: 12.5%
Erythrocyte [23]
  Activity: 29.2%
Erythrocyte [24]
  Activity: 0.5%
SH-SY5Y [25]
  Activity: 2.85%

Source: ChEMBL document CHEMBL4680120, “Novel anti-Alzheimer phenol-lipoyl hybrids: Synthesis, physico-chemical characterization, and biological evaluation” (Eur J Med Chem, 2020)
